# “And” between values parts separate entries of the source, which are not always exact repeats. Equal values may be shown once.
# Assays:
# [1] = biological target: Proto-oncogene tyrosine-protein kinase Src (Homo sapiens, UniProt P12931); experiment: Tested for in vitro inhibitory activity against tyrosine protein kinase pp60 c-src
# Summary of the method: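 pp60c-src purified from human platelet membrane vesicles by anti-src immunoaffinity chromatography. Reaction stopped after 45 min with 5% phosphoric acid; nitrocellulose filter capture. Six inhibitor concentrations in triplicate; IC50 from mean of ≥2 determinations.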
# [2] = biological target: cAMP-dependent protein kinase (PKA) (Homo sapiens, UniProt P22694+P17612+P22612); experiment: In vitro inhibitory activity against protein kinase A; type: protein assay, unidentified
# Summary of the method: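 PKA catalytic subunit, 0.8 unit/assay, with Kemptide (LRRASLG) at 10 µg/mL. Buffers and procedure as for the src assay: 50 mM HEPES pH 7.4, 0.015% Brij 35, 0.1 mM EDTA, [γ-32P]ATP transfer, phosphoric acid stop, filter capture. Six inhibitor concentrations in triplicate; IC50 from mean of ≥2 determinations.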
# [3] = Reaction rate parameter value for phosphate with transfer with respect to ATP
# Summary of the method: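 Platelet pp60c-src, same peptide-phosphorylation assay run at four ATP levels (5, 50, 400 µM, 2 mM), six inhibitor concentrations in triplicate at each. Apparent KM and Vmax shifts used to pick an inhibition model; data fitted for KM, Vmax and KI, with fit quality given as RMS. Values from a representative experiment with substrate-only controls.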
# Proto-oncogene tyrosine-protein kinase Src, sequence (P12931 2-536 limits assumed): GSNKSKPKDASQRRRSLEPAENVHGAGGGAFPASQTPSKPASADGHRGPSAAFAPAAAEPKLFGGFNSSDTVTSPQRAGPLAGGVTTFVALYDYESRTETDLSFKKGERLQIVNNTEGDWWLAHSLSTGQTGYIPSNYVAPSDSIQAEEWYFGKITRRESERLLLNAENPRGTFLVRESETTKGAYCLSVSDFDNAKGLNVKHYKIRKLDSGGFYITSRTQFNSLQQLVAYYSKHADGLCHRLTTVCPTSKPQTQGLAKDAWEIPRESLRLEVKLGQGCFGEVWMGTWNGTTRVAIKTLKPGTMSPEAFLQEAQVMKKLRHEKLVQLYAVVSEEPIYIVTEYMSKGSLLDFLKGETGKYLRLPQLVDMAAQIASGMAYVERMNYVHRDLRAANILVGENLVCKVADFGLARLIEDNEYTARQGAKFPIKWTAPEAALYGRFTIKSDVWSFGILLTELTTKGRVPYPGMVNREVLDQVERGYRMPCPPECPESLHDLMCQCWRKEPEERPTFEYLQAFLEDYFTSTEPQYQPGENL
SMILES,IC50 [1],IC50 [2],Ki [3],Km [3]
Oc1cc2c3cc(O)c(O)cc3n(Cc3cccnc3)c2cc1O,8 µM,108 µM,,
O=[N+]([O-])c1ccc(S(=O)(=O)n2c3cc(O)c(O)cc3c3ccc(O)c(O)c32)cc1,12 µM,168 µM,,
O=c1c2cc(O)c(O)cc2c2cc(O)c(O)cc2n1Cc1ccc(S(=O)(=O)c2ccccc2)cc1,2 µM,51 µM,,
Oc1cc2nc(O)c3c(O)c(O)ccc3c2cc1O,0.9 µM,92 µM,,
CS(=O)(=O)c1ccc(C(=O)n2c3cc(O)c(O)cc3c3c(Br)cc(O)c(O)c32)cc1,9 µM,4 µM,,
O=C(c1ccc2ccccc2c1)n1c2cc(O)c(O)cc2c2ccc(O)c(O)c21,0.5 µM,1 µM,,
CS(=O)(=O)c1ccc(C(=O)n2c3cc(O)c(O)cc3c3ccc(O)c(O)c32)cc1,0.4 µM,40 µM,,
O=S(=O)(c1ccccc1)c1ccc(Cn2c3cc(O)c(O)cc3c3ccc(O)c(O)c32)cc1,0.6 µM,317 µM,,
O=S(=O)(c1ccccc1)n1c2cc(O)c(O)cc2c2ccc(O)c(O)c21,15 µM,250 µM,,
Oc1cc2c3ccc(O)c(O)c3n(Cc3ccc(Br)cc3)c2cc1O,3.4 µM,374 µM,,
N#Cc1ccc(Cn2c3cc(O)c(O)cc3c3ccc(O)c(O)c32)cc1,0.4 µM,275 µM,,
O=C(c1ccccc1)n1c2cc(O)c(O)cc2c2cc(O)c(O)cc21,4 µM,415 µM,,
CC(C)(C)c1ccc(C(=O)n2c3cc(O)c(O)cc3c3ccc(O)c(O)c32)cc1,0.7 µM,50 µM,,
O=S(=O)(c1cc(Cl)ccc1Cl)n1c2cc(O)c(O)cc2c2ccc(O)c(O)c21,7.7 µM,223 µM,,
Oc1cc2c3ccc(O)c(O)c3n(Cc3ccccc3)c2cc1O,2 µM,210 µM,,
O=C(c1ccc(C(F)(F)F)cc1)n1c2cc(O)c(O)cc2c2ccc(O)c(O)c21,0.7 µM,10 µM,,
Oc1cc2[nH]c3c(O)c(O)ccc3c2cc1O,0.8 µM,47 µM,,
Oc1cc2[nH]c3c(O)c(O)cc(Br)c3c2cc1O,0.6 µM,17 µM,,
O=S(=O)(c1ccccc1)n1c2cc(O)c(O)cc2c2cc(O)c(O)cc21,24 µM,> 600 µM,,
CCn1c(=O)c2c(O)c(O)ccc2c2cc(O)c(O)cc21,11 µM,541 µM,,
O=C(c1ccccc1)n1c2cc(O)c(O)cc2c2ccc(O)c(O)c21,0.9 µM,240 µM,,
Oc1cc2[nH]c3cc(O)c(O)cc3c2cc1O,1.5 µM,58 µM,1.06 µM and 0.53 µM,68.1 µM and 29.2 µM
Oc1cc2c3cc(O)c(O)cc3n(Cc3ccccc3)c2cc1O,7 µM,115 µM,,
Oc1cc2c3ccc(O)c(O)c3n(CCCc3ccccc3)c2cc1O,0.5 µM,0.5 µM,,
O=c1c2c(O)c(O)ccc2c2cc(O)c(O)cc2n1Cc1ccc([N+](=O)[O-])cc1,61 µM,309 µM,,
O=c1c2cc(O)c(O)cc2c2cc(O)c(O)cc2n1Cc1ccccc1,5.4 µM,390 µM,,
CCn1c(=O)c2cc(O)c(O)cc2c2cc(O)c(O)cc21,4.1 µM,> 2000 µM,,
CC(C)(C)c1ccc(C(=O)n2c3cc(O)c(O)cc3c3c(Br)cc(O)c(O)c32)cc1,12 µM,40 µM,,
Cc1cccc(Cn2c3cc(O)c(O)cc3c3ccc(O)c(O)c32)c1,1.7 µM,23 µM,,

# The remaining compounds from weak to strong by IC50 [1], led by results:
IC50 [1],IC50 [2],Ki [3],Km [3],SMILES
197 µM,410 µM,,,O=c1c2c(O)c(O)ccc2c2cc(O)c(O)cc2n1Cc1ccc(Cl)c(Cl)c1
21 µM,284 µM,,,O=c1c2c(O)c(O)ccc2c2cc(O)c(O)cc2n1Cc1ccccc1
14 µM,78 µM,,,O=S(=O)(Cc1ccccc1)n1c2cc(O)c(O)cc2c2ccc(O)c(O)c21
9 µM,50 µM,,,Oc1cc2c3ccc(O)c(O)c3n(Cc3ccc(C(F)(F)F)cc3)c2cc1O
7.2 µM,634 µM,,,O=c1c2c(O)c(O)ccc2c2cc(O)c(O)cc2n1Cc1ccc(S(=O)(=O)c2ccccc2)cc1
2 µM,7 µM,,,O=C(c1ccc(C(F)(F)F)cc1)n1c2cc(O)c(O)cc2c2c(Br)cc(O)c(O)c21
1.4 µM,4.2 µM,,,O=C(c1ccc(Br)cc1)n1c2cc(O)c(O)cc2c2ccc(O)c(O)c21
1.3 µM,20 µM,,,O=c1c2cc(O)c(O)cc2c2cc(O)c(O)cc2n1Cc1ccc(Cl)c(Cl)c1
1 µM,> 800 µM,,,Oc1cc2nc(O)c3cc(O)c(O)cc3c2cc1O
0.9 µM,6.6 µM,,,N#Cc1ccc(Cn2c3cc(O)c(O)cc3c3c(Br)cc(O)c(O)c32)cc1
0.9 µM,435 µM,,,Oc1cc2c3ccc(O)c(O)c3n(Cc3c(Cl)cccc3Cl)c2cc1O
0.9 µM,8.4 µM,,,O=c1c2cc(O)c(O)cc2c2cc(O)c(O)cc2n1Cc1ccc([N+](=O)[O-])cc1
0.6 µM,3.2 µM,,,O=C(c1ccc(-c2ccccc2)cc1)n1c2cc(O)c(O)cc2c2ccc(O)c(O)c21
0.6 µM,1.5 µM,,,O=C(c1cccc([N+](=O)[O-])c1)n1c2cc(O)c(O)cc2c2ccc(O)c(O)c21
0.4 µM,2.3 µM,,,O=C(CCc1ccccc1)n1c2cc(O)c(O)cc2c2ccc(O)c(O)c21
0.3 µM,0.6 µM,,,O=c1oc2c(O)c(O)cc3c(=O)oc4c(O)c(O)cc1c4c23 [ELLAGIC ACID]

# — ChEMBL document CHEMBL1127577, “Identification of tricyclic analogs related to ellagic acid as potent/selective tyrosine protein kinase inhibitors” (J Med Chem, 1994)
